{"data": "Results of several laboratories", "read-out": "cell growth or viability", "note": "Lines come from different studies, so protocols differ."}
{"SMILES": "COc1ccc(/C=C/C(=O)c2c(O)cc(OC)cc2OC)cc1", "cell line": "SPCA1", "assay": "MTT", "quantity": "IC50", "value": "19.1 µM"}
{"SMILES": "COc1c(O)cc2oc3cc(O)c(CC=C(C)C)c(O)c3c(=O)c2c1CC=C(C)C", "cell line": "22Rv1", "setting": "48 h", "quantity": "IC50", "value": "19.5 µM"}
{"SMILES": "O=C(CC(=O)C(F)(F)F)C(F)(F)F", "cell line": "HL-60", "assay": "resazurin", "setting": "72 h, dark", "quantity": "IC50", "value": "> 100 µM"}
{"SMILES": "Nc1nc(N)c(CNCCc2ccccc2F)c(C2CC2)n1", "cell line": "Vero", "assay": "SRB", "quantity": "IC50", "value": "> 100 µM"}
{"SMILES": "N.N.[Cl][Pt][Cl]", "cell line": "SMMC-7721", "assay": "MTT", "setting": "20 µM", "quantity": "inhibition", "value": "73.8%"}
{"SMILES": "COc1cc([C@@H]2c3cc4c(cc3[C@H](O)[C@H]3COC(=O)[C@H]23)OCO4)cc(OC)c1OC", "cell line": "NCI-H1299", "assay": "MTT", "setting": "72 h", "quantity": "EC50", "value": "0.003 µM"}
{"SMILES": "N.N.[Cl][Pt][Cl]", "cell line": "HL-60", "assay": "MTT", "setting": "48 h", "quantity": "IC50", "value": "1.17 µM"}
{"SMILES": "COc1cccc(CCNCc2c(N)nc(N)nc2C2CC2)c1", "cell line": "Vero", "assay": "SRB", "quantity": "IC50", "value": "7.2 µM"}
{"SMILES": "N.N.[Cl][Pt][Cl]", "cell line": "M109", "assay": "MTT", "quantity": "IC50", "value": "0.97 µM"}
{"SMILES": "COc1cc(O)c(C(=O)/C=C/c2ccc(O)cc2)c(OC)c1", "cell line": "SPCA1", "assay": "MTT", "quantity": "IC50", "value": "25 µM"}
{"SMILES": "COc1ccc(CCNCc2c(N)nc(N)nc2C2CC2)cc1", "cell line": "Vero", "assay": "SRB", "quantity": "IC50", "value": "71 µM"}
{"SMILES": "OC[C@H](Cc1cccc(O)c1)[C@H](CO)Cc1cccc(O)c1", "cell line": "SPCA1", "assay": "MTT", "quantity": "IC50", "value": "61.1 µM"}
{"SMILES": "Cc1nc(Nc2ncc(C(=O)Nc3c(C)cccc3Cl)s2)cc(N2CCN(CCO)CC2)n1", "cell line": "SK-BR-3", "assay": "WST-1", "setting": "72 h", "quantity": "GI50", "value": "1.6 µM"}
{"SMILES": "C[C@H]1CN(c2ccncc2NC(=O)c2ccc(F)c(-c3c(F)cccc3F)n2)C[C@@H](N)[C@@H]1O", "cell line": "U-266", "assay": "thymidine uptake", "quantity": "GI50", "value": "0.342 µM"}
